Laboratory results from paper PMC4096303 (Journal of the American Chemical Society, 2013).
One block for each molecule: values may come before it.

How the values were obtained:
[1] = Solution speciation studies of Zn; format: binding; details: pH 7.4, based on concentration of unchelated Zn(II)
Summary of the method: (§1)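 Ligand and metal chloride mixed at M(II):L = 1:2: CuCl2 25 µM, or ZnCl2 50 or 250 µM depending on ligand. Titrated with small HCl aliquots, recording at least 30 UV–vis spectra over pH 2–9. Stability constants fitted from the spectra; speciation diagrams modelled to give metal-free Cu(II) or Zn(II) at pH 7.4.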

[2] = Solution speciation studies of Cu; format: binding; details: pH 7.4, based on concentration of unchelated Cu(II)
Summary of the method: as §1

[3] = system: preformed aggregates of Aβ and metal–Aβ; experiment: Aβ disaggregation experiment; format: biochemical; details: aggregates preformed 24 h, compound 50 µM, gel/TEM
Summary of the method: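 Aβ40 or Aβ42 (25 µM) in Chelex-treated HEPES/NaCl buffer, pH 6.6 for Cu(II) or 7.4 for Zn(II), with or without CuCl2 or ZnCl2 (25 µM). Aggregated 24 h at 37 °C with agitation. Test compound then added (50 µM) and incubated 4, 8 and 24 h at 37 °C with agitation. Analysed by Tris–tricine gel/Western blot (6E10 antibody) and by uranyl acetate-stained TEM.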

[4] = TEAC assay with cell lysates; format: biochemical; details: M17 human neuroblastoma cell lysates, relative to Trolox
Summary of the method: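 M17 cells grown in 1:1 MEM/F12K with 10% FBS and penicillin/streptomycin to 80–90% confluence. Washed and harvested in cold PBS, pelleted, then sonicated on ice in 5 mM potassium phosphate pH 7.4 (0.9% NaCl, 0.1% glucose) and cleared at 10 000g, 4 °C. Supernatant mixed with test compound (0.045–0.330 mM), metmyoglobin, ABTS and H2O2; 5 min at room temperature; A750 read. TEAC taken as slope ratio versus Trolox; triplicate.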

[5] = Parallel Artificial Membrane Permeability Assay adapted for BBB; format: in vitro ADME; details: PAMPA-BBB, 25 µM, pH 7.4, 4 h, ambient temperature
Summary of the method: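 Test compound diluted in Prisma HT buffer, pH 7.4, to 25 µM final (1% DMSO) in donor wells, 11–12 replicates per compound. Acceptor PVDF filter coated with BBB-1 lipid; brain sink buffer in acceptor wells. Sandwich held 4 h at ambient temperature, unstirred. Absorbance read on a plate reader; −logPe averaged by software.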

Aβ40/Aβ42 = Aβ40/Aβ42 (Homo sapiens, UniProt P05067); experiment: Aβ aggregation inhibition experiment; format: biochemical; details: Aβ 25 µM
Sequence of Aβ40/Aβ42 (P05067 672-711 limits assumed): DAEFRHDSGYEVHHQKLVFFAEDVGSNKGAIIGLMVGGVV
Summary of the method: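 Aβ stock made in 1% NH4OH, diluted with ddH2O and quantified by A280. Test compound (50 µM, 1% DMSO) added with or without CuCl2/ZnCl2 (25 µM), 37 °C, constant agitation, 4, 8, 24 h. Read by 10–20% Tris–tricine gel, nitrocellulose transfer, anti-Aβ 6E10 Western blot, and TEM.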

[6] = In vitro metabolic stability, rat liver microsomes; format: in vitro ADME
Summary of the method: (§2)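 Liver microsomes incubated with test compound at 1 µM, 37 °C, with ketanserin as reference compound; half-life (t1/2) determined.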

[7] = UV-vis variable-pH titration; format: physicochemical; details: for pKa: Acidity constant (pKa), pH range 2–8
Summary of the method: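 Test compound (50 µM) in 100 mM NaCl, 10 mM NaOH (pH 12) titrated with small HCl aliquots, recording at least 30 UV–vis spectra over pH 2–8. Acidity constants fitted from the spectra; speciation diagram modelled to give the species distribution at pH 7.4.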

[8] = In vitro metabolic stability, mouse liver microsomes; format: in vitro ADME
Summary of the method: as §2

2-Deoxyribose assay = format: biochemical; details: ligand 125 µM, CuCl2 10 µM, absence and presence of Aβ (freshly prepared and aggregated)
[9] = Metal selectivity competition experiments by UV-vis; format: binding; details: stoichiometric ratios; 50 µM ligand, pH 7.4
Summary of the method: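 Ligand at 50 µM (1% DMSO) in Chelex-treated 20 mM HEPES, pH 7.4, 150 mM NaCl. It was first given 1 or 20 equiv of MgCl2, CaCl2, MnCl2, FeCl2, CoCl2, NiCl2 or CuCl2, then ZnCl2 (50 µM). Fe(II) samples were kept anaerobic by N2 purge. UV–vis spectra were recorded after 5 min at room temperature.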

Aβ42 = Aβ42 (Homo sapiens, UniProt P05067); experiment: Ion mobility-mass spectrometry of early Aβ42 oligomerization; format: biochemical; details: IM–MS
Sequence of Aβ42 (P05067 672-713): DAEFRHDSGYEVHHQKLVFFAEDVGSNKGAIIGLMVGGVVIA
Summary of the method: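 Lyophilized Aβ42 dissolved in 10 mM ammonium acetate, pH 7.4, to a final peptide concentration of 10 µM. Analysed by ion mobility on a traveling-wave Q-TOF mass spectrometer.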

Brain uptake study = format: in vivo, male CD1 mice; details: male, CD1, mouse, oral, 10 mg/kg
Summary of the method: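 Single 10 mg/kg oral gavage dose in sterile water to male CD1 mice, n = 3. Blood was drawn 5 min post-dose by retro-orbital or cardiac puncture into K2EDTA. Plasma was spun at 2000g for 5 min at 4 °C. Samples underwent protein precipitation and LC-MS/MS; LLOQ 1 ng/mL plasma, 4 ng/mL brain.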

[10] = Trolox equivalent antioxidant capacity; format: biochemical; details: ABTS cation radicals in EtOH, factor
[11] = In vitro metabolic stability, human liver microsomes; format: in vitro ADME
Summary of the method: as §2

N2aAPPswe or N2a cells = experiment: Cell viability by MTT assay, Aβ- or metal-Aβ-induced toxicity; format: cell-based, murine; details: 10 µM, 24 h, both N2a and N2aAPPswe cells
Summary of the method: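 Cells kept at 37 °C under 5% CO2 and seeded at 15 000 cells/well. Given CuCl2 or ZnCl2 (10 µM) plus test compound (10 µM final, 1% DMSO) for 24 h. MTT was added for 4 h at 37 °C and formazan dissolved overnight in acidic DMF/SDS. Absorbance read at 600 nm; viability expressed relative to DMSO-only cells; n = 3.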

Dissociation constant (Kd) with Zn(II) [1]: micromolar range
Dissociation constant (Kd) with Cu(II) [2]: micromolar range
−logPe [5]: 4.70 (±0.01)
SMILES: Nc1cccc2ccc(CO)nc12 [Compound 1, (8-aminoquinolin-2-yl)methanol, reference compound]
Effect on preformed metal-free and metal-treated Aβ aggregates [3]: no discernible difference
Antioxidant capacity (TEAC value) in cell lysates [4]: 0.86 ± 0.10

SMILES: CN(C)c1ccc(O)cc1 [DAP, 4-(dimethylamino)phenol, reference compound]
Effect on Zn(II)-triggered Aβ aggregation (Aβ40/Aβ42; ZnCl2 25 µM, compound 50 µM, pH 7.4): influenced Zn(II)-triggered Aβ aggregation, similar to ML

SMILES: CN(C)c1ccc(O)c(CNc2cccc3ccc(CO)nc23)c1 [ML, 4-(dimethylamino)-2-(((2-(hydroxymethyl)quinolin-8-yl)-amino)-methyl)phenol]
half-life at 1 µM [6]: < 30 min
pKa ([7]; first of three printed): 2.63
pKa ([7]; second of three printed): 3.97
pKa ([7]; third of three printed): 6.23
Neutral form at physiological pH ([7]; pH 7.4, solution speciation diagram based on the acidity constants): ca. 94%
half-life at 1 µM [8]: < 30 min
Copper-mediated generation of hydroxyl radicals (2-Deoxyribose assay): significantly reduced
Selectivity toward Zn(II) over other divalent metal ions [9]: relatively selective for Zn(II) over Mg(II), Ca(II), or Mn(II)
Dissociation constant (Kd) with Zn(II) [1]: nanomolar range
Dissociation constant (Kd) with Cu(II) [2]: picomolar range
Inhibition of Aβ42 dodecamer formation (Aβ42; 1:5 mixture of Aβ42 and ML): completely
Inhibition of Aβ42 hexamer formation (Aβ42; 1:5 mixture of Aβ42 and ML): partially
Disaggregation of preformed Aβ42 dodecamers (Aβ42; Aβ42 on ice ca. 4 h, then ML added (1:5)): disaggregates preformed dodecamers
Effect on preformed metal-free and metal-treated Aβ aggregates [3]: could transform preformed aggregates into relatively smaller, amorphous conformations
concentration at 5 min (Brain uptake study; brain): 14.3 ± 4 ng/g
concentration at 5 min (Brain uptake study; plasma): 5.91 ± 1.24 ng/mL
Free radical scavenging (TEAC) in solution relative to DAP, 1 and Trolox [10]: ca. 2.6
Antioxidant capacity (TEAC value) in cell lysates [4]: 1.41 ± 0.15
Effect on metal-induced Aβ aggregation (Aβ40/Aβ42; CuCl2 or ZnCl2 25 µM, compound 50 µM, 37 °C): noticeable effects on the modulation of metal-induced Aβ aggregation
Effect on metal-free Aβ40/Aβ42 aggregation (Aβ40/Aβ42; compound 50 µM, 4, 8, 24 h, 37 °C): could direct the production of Aβ species with a wide range of MW
half-life at 1 µM [11]: < 30 min
−logPe [5]: 4.49 (±0.01)
Cell survival, compound with and without metal ions (no Aβ) (N2aAPPswe or N2a cells): ca. 85%

SMILES: Cc1c(C)c2c(c(C)c1O)CCC(C)(C(=O)O)O2 (stereo not drawn) [Trolox, 6-hydroxy-2,5,7,8-tetramethylchroman-2-carboxylic acid]
Antioxidant capacity (TEAC value) in cell lysates [4]: 1.00 ± 0.08
